Measurements as given in ChEMBL document CHEMBL2407047, “Molecular design, synthesis and biological evaluation of 1,4-dihydro-4-oxoquinoline ribonucleosides as TcGAPDH inhibitors with trypanocidal activity” (Bioorg Med Chem Lett, 2013).

Key:
[1] = biological target: T1, Glyceraldehyde-3-phosphate dehydrogenase, glycosomal (Trypanosoma cruzi, UniProt P22513); experiment: Inhibition of Trypanosoma cruzi glycosomal GAPDH
Summary of the method: (§1)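 Enzyme assays were run by isothermal titration calorimetry (ITC), probing the GAPDH NAD+ cosubstrate site and the active site. Affinity is reported as apparent Ki. Mode of inhibition was judged from how NAD+ and G3P KM and Vmax respond. Kinetic models were compared by second-order Akaike's information criterion.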

[2] = biological target: T1, Glyceraldehyde-3-phosphate dehydrogenase, glycosomal; experiment: Competitive inhibition of Trypanosoma cruzi glycosomal GAPDH NAD+ binding site by ITC method; details: read-out: Ki(app); summary of the method: as §1
[3] = Cytotoxicity against C57BL/6 mouse spleen cells after 24 hrs using propidium iodide by flow cytometry; format: cell-based
Summary of the method: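 Spleen cells were isolated from C57BL/6 mice by mechanical dissociation. They were incubated with compound at 5·10⁶ cells mL⁻¹ for 24 h at 37 °C under 5% CO2, then stained with 10 µg mL⁻¹ propidium iodide and analysed by flow cytometry. Two experiments were run in duplicate; mean plus standard deviation is reported.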

Trypanosoma cruzi = experiment: Trypanocidal activity against trypomastigotes forms of Trypanosoma cruzi Tulahuen infected in monkey LLC-MK2 cells after 24 hrs by beta-galactosidase reporter assay; format: functional
[4] = Selectivity index, ratio of C57BL/6 mouse spleen cells to trypomastigotes forms of Trypanosoma cruzi Tulahuen infected in monkey LLC-MK2 cells; format: toxicity, cell-based; details: read-out: Selectivity Index
[5] = biological target: T1, Glyceraldehyde-3-phosphate dehydrogenase, glycosomal; experiment: Non-competitive inhibition of Trypanosoma cruzi glycosomal GAPDH active site by ITC method; details: read-out: Ki(app); summary of the method: as §1
Saccharomyces cerevisiae = experiment: Cytotoxicity against Saccharomyces cerevisiae by FUN-1 fluorescence assay; format: organism-based; details: in vivo
Summary of the method: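 Log-phase S. cerevisiae (CBMAI 0194) was grown in LB with 2% glucose and 10 mmol L⁻¹ acetate buffer, pH 5, at 37 °C. Cells were resuspended in NaHEPES pH 7.2 at 10⁷ cells mL⁻¹ and stained with FUN-1 (working solution 200 µmol L⁻¹) for 30 min, with or without compound, in 0.6% DMSO. Fluorescence (excitation 485 nm; emission 530/620 nm) was read every 10 min for 1 h at 37 °C. Viability was taken from the red/green ratio.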

T1 sequence (P22513 whole entry): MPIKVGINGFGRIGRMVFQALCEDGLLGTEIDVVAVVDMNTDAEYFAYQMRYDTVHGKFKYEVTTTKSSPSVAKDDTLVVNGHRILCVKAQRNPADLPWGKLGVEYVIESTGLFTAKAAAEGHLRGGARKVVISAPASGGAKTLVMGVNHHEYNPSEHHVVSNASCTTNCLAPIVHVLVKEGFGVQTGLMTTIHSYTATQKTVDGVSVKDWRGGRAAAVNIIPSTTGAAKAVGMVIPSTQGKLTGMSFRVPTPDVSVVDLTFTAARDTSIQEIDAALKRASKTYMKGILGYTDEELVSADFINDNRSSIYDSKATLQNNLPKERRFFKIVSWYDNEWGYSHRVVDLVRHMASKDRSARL

Ki [2] | Ki [5] | SMILES | Activity [3] | Activity (Trypanosoma cruzi) | selectivity ratio [4] | further results
 |  | CCOC(=O)c1cn([C@@H]2O[C@H](COC(=O)c3ccccc3)[C@@H](OC(=O)c3ccccc3)[C@H]2OC(=O)c2ccccc2)c2ccc(Cl)cc2c1=O |  |  |  | IC50 [1]: 40.7 µM
16 µM | 151 µM | O=C(O)c1cn([C@@H]2O[C@H](CO)[C@@H](O)[C@H]2O)c2cc(Br)ccc2c1=O | > 500 µmol/L | 18 µmol/L | > 27 | 
17.1 µM |  | Cc1ccc2c(=O)c(C(=O)O)cn([C@@H]3O[C@H](CO)[C@@H](O)[C@H]3O)c2c1 |  |  |  | 
18.7 µM | 305 µM | COc1ccc2c(c1)c(=O)c(C(=O)O)cn2[C@@H]1O[C@H](CO)[C@@H](O)[C@H]1O | > 500 µmol/L | >500 µmol/L | 1 | 
29.5 µM |  | O=C(O)c1cn([C@@H]2O[C@H](CO)[C@@H](O)[C@H]2O)c2ccc(Br)cc2c1=O |  |  |  | Activity (Saccharomyces cerevisiae): Toxic
57.6 µM |  | Cc1ccc2c(c1)c(=O)c(C(=O)O)cn2[C@@H]1O[C@H](CO)[C@@H](O)[C@H]1O |  |  |  | 
59.5 µM | 105 µM | COc1ccc2c(=O)c(C(=O)O)cn([C@@H]3O[C@H](CO)[C@@H](O)[C@H]3O)c2c1 |  |  |  | Activity (Saccharomyces cerevisiae): Toxic
32.3 µM |  | O=C(O)c1cn([C@@H]2O[C@H](CO)[C@@H](O)[C@H]2O)c2ccc(Cl)cc2c1=O |  |  |  | 
 |  | O=C(Cn1ccnc1[N+](=O)[O-])NCc1ccccc1 [BENZNIDAZOLE] | > 500 µmol/L | 19 µmol/L | > 26 | 
